Measurements: ChEMBL document CHEMBL4725276, “Strategies towards potent trypanocidal drugs: Application of Rh-catalyzed [2 + 2 + 2] cycloadditions, sulfonyl phthalide annulation and nitroalkene reactions for the synthesis of substituted quinones and their evaluation against Trypanosoma cruzi” (Bioorg Med Chem, 2020)

Experiments:
Trypanosoma cruzi [1] = assay: Trypanocidal activity against Trypanosoma cruzi Y strain bloodstream trypomastigotes isolated from infected Albino Swiss mouse assessed as lysis of parasite in presence of 5 % mouse blood incubated for 24 hrs by Neubauer chamber method; assay type: functional, organism-based
Summary of the method: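 Y-strain bloodstream trypomastigotes were isolated from infected mice at peak parasitemia by differential centrifugation and suspended at 10x10⁶ parasites/mL in DMES. They were mixed 1:1 with compound prepared at 2x final (DMSO final ≤0.1%) and incubated 24 h at 4 °C with 5% mouse blood, with benznidazole as control.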

[2] = Selectivity index, ratio of LD50 for cytotoxicity against albino Swiss mouse peritoneal macrophages to IC50 for Trypanocidal activity against Trypanosoma cruzi Y strain bloodstream trypomastigotes isolated from infected albino Swiss mouse in presence of 5 % mouse blood; assay type: toxicity; conditions: read-out: Selectivity Index
Summary of the method: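 Combines the macrophage LD₅₀/24 h with the trypanocidal IC₅₀/24 h, parasite assay run in 5% mouse blood at 4 °C. Y strain bloodstream trypomastigotes from infected Albino Swiss mice (peak parasitemia, differential centrifugation) were suspended at 10x10⁶/mL in DMES. They were mixed 1:1 with compound at twice the final concentration (DMSO ≤0.1% final) for 24 h. Neubauer chamber counts; IC₅₀ is 50% lysis; mean ± SD of at least three independent experiments.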

[3] = Cytotoxicity against albino Swiss mouse Peritoneal macrophages in presence of 5 % mouse blood incubated for 24 hrs by PrestoBlue dye based fluorescence assay; assay type: cell-based, Peritoneal macrophage; conditions: read-out: LD50
Summary of the method: (§1)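 Primary peritoneal macrophages from Albino Swiss mice, 2.5 x 10⁴ cells/well in RPMI-1640 (pH 7.2, 10% foetal bovine serum, 2 mM glutamine), preincubated 24 h at 37 °C. Treated in fresh supplemented medium for 24 h at 37 °C. PrestoBlue added, 2 h incubation, read at 560 and 590 nm. LC₅₀/24 h is the concentration damaging 50% of cells, from reduction relative to untreated cells.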

Trypanosoma cruzi [4] = assay: Trypanocidal activity against Trypanosoma cruzi Y strain bloodstream trypomastigotes isolated from infected Albino Swiss mouse assessed as lysis of parasite in absence of mouse blood incubated for 24 hrs by Neubauer chamber method; assay type: functional, organism-based
Summary of the method: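 Bloodstream trypomastigotes (Y strain) were taken from mice at peak parasitemia by differential centrifugation and resuspended at 10x10⁶/mL in DMES. Equal volumes of suspension and compound at twice final concentration (DMSO final ≤0.1%) were incubated 24 h at 37 °C with no blood added, with benznidazole as control.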

[5] = Selectivity index, ratio of LD50 for cytotoxicity against albino Swiss mouse peritoneal macrophages to IC50 for Trypanocidal activity against Trypanosoma cruzi Y strain bloodstream trypomastigotes isolated from infected albino Swiss mouse in absence of mouse blood; assay type: toxicity; conditions: read-out: Selectivity Index
Summary of the method: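 Combines the macrophage LD₅₀/24 h with the trypanocidal IC₅₀/24 h, parasite assay run without blood at 37 °C. Y strain bloodstream trypomastigotes were taken from infected Albino Swiss mice at peak parasitemia by differential centrifugation, at 10x10⁶/mL in DMES. They were mixed 1:1 with compound at twice the final concentration (DMSO ≤0.1% final) for 24 h. Neubauer counts; IC₅₀ is 50% lysis.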

Trypanosoma cruzi [6] = assay: Potency index, ratio of benznidazole IC50 to compound IC50 for trypanocidal activity against Trypanosoma cruzi Y strain bloodstream trypomastigotes isolated from infected Albino Swiss mouse assessed as lysis of parasite in presence of 5 % mouse blood incubated for 24 hrs by Neubauer chamber method; assay type: functional
[7] = Cytotoxicity against albino Swiss mouse Peritoneal macrophages in absence of mouse blood incubated for 24 hrs in absence of mouse blood by PrestoBlue dye based fluorescence assay; assay type: cell-based, Peritoneal macrophage; conditions: read-out: LD50; summary of the method: as §1

Structure (SMILES)	IC50 (Trypanosoma cruzi [1]) [µM]	also measured
COc1ccc(-n2cc(-c3ccccc3)c3c2C(=O)c2ccccc2C3=O)cc1	> 500	
COc1ccc(-n2cc(-c3ccc(Cl)cc3)c3c2C(=O)c2ccccc2C3=O)cc1	> 500	
Cc1ccc(-c2cn(-c3cccc(Br)c3)c3c2C(=O)c2ccccc2C3=O)cc1	> 500	
O=C1c2ccccc2C(=O)c2c(-c3ccc(F)cc3)coc21	> 500	
O=C1c2ccccc2C(=O)c2c(-c3ccccc3[N+](=O)[O-])coc21	> 500	
COc1ccc(-n2cc(-c3ccc(C)cc3)c3c2C(=O)c2ccccc2C3=O)cc1	> 500	
COc1ccc(-c2cn(-c3ccc(Cl)cc3)c3c2C(=O)c2ccccc2C3=O)cc1	> 500	
CSc1ccc(-c2coc3c2C(=O)c2ccccc2C3=O)cc1	> 500	
Cc1ccc(-c2cn(-c3ccc(C)cc3)c3c2C(=O)c2ccccc2C3=O)cc1	> 500	
COc1ccc(-c2cn(-c3ccc(OC)cc3)c3c2C(=O)c2ccccc2C3=O)cc1	> 500	
COc1ccc(-c2cn(-c3ccccc3)c3c2C(=O)c2ccccc2C3=O)cc1	> 500	
Cc1ccc(-c2cn(-c3ccc(Br)cc3)c3c2C(=O)c2ccccc2C3=O)cc1	> 500	
O=C1c2ccccc2C(=O)c2c(-c3ccc(Br)cc3)coc21	> 500	
COc1ccc(-n2cc(-c3ccc(F)cc3)c3c2C(=O)c2ccccc2C3=O)cc1	> 500	
COc1ccc(-c2cn(-c3ccc(F)cc3)c3c2C(=O)c2ccccc2C3=O)cc1	> 500	
COc1ccc(-c2coc3c2C(=O)c2ccccc2C3=O)cc1	> 500	
COc1ccc(-n2cc(-c3ccco3)c3c2C(=O)c2ccccc2C3=O)cc1	> 500	
O=C1c2ccccc2C(=O)c2c(-c3cccs3)coc21	> 500	
O=C1c2ccccc2C(=O)c2c1oc1ccccc21	> 500	

Structure (SMILES)	IC50 (Trypanosoma cruzi [1]) [µM]	also measured
COC(=O)C1(C(=O)OC)Cc2cc3c(cc2C1)C(=O)C(c1ccccc1OC)=CC3=O	102	
COC(=O)C1(C(=O)OC)Cc2cc3c(c(O)c2C1)C(=O)C=C(OC)C3=O	> 500	
COC(=O)C1(C(=O)OC)Cc2cc3c(cc2C1)C(=O)C(c1ccccc1)=CC3=O	369	
Cc1ccc(S(=O)(=O)n2c3ccccc3c3c(-c4ccccc4)c4c(cc32)C(=O)C=CC4=O)cc1	122	
COC(=O)C1(C(=O)OC)Cc2cc3c(cc2C1)C(=O)C(Cl)=CC3=O	56.6	selectivity ratio [2]: 0.09; CC50 at 24 h [3]: 5 µM
CC(=O)CCC1=C(c2ccco2)C(=O)c2ccccc2C1=O	> 500	
Cc1cc2oc3c(c2cc1C)C(=O)c1ccccc1C3=O	> 500	
COC(=O)C1(C(=O)OC)Cc2c(O)c3c(c(O)c2C1)C(=O)C(OC)=CC3=O	> 500	
COC1=CC(=O)c2cc3c(c(-c4ccc5c(c4)OCO5)c2C1=O)COC3=O	> 500	
Cc1ccc2oc3c(c2c1)C(=O)c1ccccc1C3=O	> 500	
O=C1C=CC(=O)c2c1cc1oc3ccccc3c1c2-c1ccccc1	247	
COC(=O)C1(C(=O)OC)Cc2cc3c(cc2C1)C(=O)C(N(C)c1ccccc1)=CC3=O	> 500	
CCCCc1c2c(c(CCCC)c3c1C(=O)C=CC3=O)CN(S(=O)(=O)c1ccc(C)cc1)C2	> 500	
COC(=O)C1(C(=O)OC)Cc2c(c(-c3ccccc3)c3c(c2-c2ccccc2)C(=O)C=CC3=O)C1	2.5	IC50 (Trypanosoma cruzi [4]): 0.44 µM; selectivity ratio [5]: 3.7; selectivity ratio [2]: 0.6; CC50 at 24 h [3]: 1.6 µM
CCOc1cccc2c3c(oc12)C(=O)c1ccccc1C3=O	> 500	
Cc1ccc(S(=O)(=O)N2Cc3cc4c(cc3C2)C(=O)C=CC4=O)cc1	> 500	
CCCCn1cc(-c2ccc(Cl)cc2)c2c1C(=O)c1ccccc1C2=O	> 500	
COC(=O)C1(C(=O)OC)Cc2cc3c(cc2C1)C(=O)C(I)=CC3=O	51.3	selectivity ratio [2]: 0.03; CC50 at 24 h [3]: 1.6 µM
CC(=O)CCC1=C(c2ccc(F)cc2)C(=O)c2ccccc2C1=O	114	CC50 at 24 h [3]: 65.4 µM

Structure (SMILES)	IC50 (Trypanosoma cruzi [1]) [µM]	also measured
COC(=O)C1(C(=O)OC)Cc2c(c(-c3ccc(OC)cc3)c3c(c2-c2ccc(OC)cc2)C(=O)C=CC3=O)C1	2.3	IC50 (Trypanosoma cruzi [4]): 0.14 µM; selectivity ratio [5]: 13.9; selectivity ratio [2]: 0.81; CC50 at 24 h [3]: 1.9 µM
O=C1C=CC(=O)c2cc3c(cc21)CCC3	49.2	selectivity ratio [2]: 0.03; Ratio IC50 (Trypanosoma cruzi [6]): 2; CC50 at 24 h [3]: 1.7 µM
COC(=O)C1(C(=O)OC)Cc2c(c(-c3ccc(F)cc3)c3c(c2-c2ccc(F)cc2)C(=O)C=CC3=O)C1	3.3	IC50 (Trypanosoma cruzi [4]): 0.32 µM; selectivity ratio [5]: 9.3; selectivity ratio [2]: 0.89; CC50 at 24 h [3]: 3 µM
O=C1C=CC(=O)c2cc3c(cc21)COC3	193	
COc1ccc(C2=C(CCC(C)=O)C(=O)c3ccccc3C2=O)cc1	109	selectivity ratio [2]: 1.38; CC50 at 24 h [3]: 79 µM
COC(=O)C1(C(=O)OC)Cc2cc3c(cc2C1)C(=O)C(OC)=CC3=O	> 500	
COC(=O)C1(C(=O)OC)Cc2cc3c(cc2C1)C(=O)C(c1ccccc1Br)=CC3=O	51.5	selectivity ratio [2]: 0.07; CC50 at 24 h [3]: 3.8 µM
COC(=O)C1(C(=O)OC)Cc2c(C)c3c(c(C)c2C1)C(=O)C=CC3=O	> 500	
COC(=O)C1(C(=O)OC)Cc2cc3c(cc2C1)C(=O)C=CC3=O	51.5	selectivity ratio [2]: 0.03; CC50 at 24 h [3]: 1.6 µM
COC(=O)C1(C(=O)OC)Cc2cc3c(c(C(=O)O)c2C1)C(=O)C=CC3=O	> 500	
COC(=O)C1(C(=O)OC)Cc2cc3c(cc2C1)C(=O)C(C)=C(C)C3=O	> 500	
COC(=O)C1(C(=O)OC)Cc2cc3c(c(CO[Si](C)(C)C(C)(C)C)c2C1)C(=O)C=CC3=O	> 500	
COC(=O)C1(C(=O)OC)Cc2cc3c(cc2C1)C(=O)C(c1ccc(C(F)(F)F)cc1)=CC3=O	362	
CCCCc1c2c(cc3c1C(=O)C=CC3=O)CC(C(=O)OC)(C(=O)OC)C2	64.4	selectivity ratio [2]: 0.07; CC50 at 24 h [3]: 4.2 µM
COC(=O)C1(C(=O)OC)Cc2cc3c(cc2C1)C(=O)c1ccccc1C3=O	> 500	
COC(=O)C1(C(=O)OC)Cc2cc3c(cc2C1)C(=O)C(Br)=CC3=O	150	
COc1ccc2oc3c(c2c1)C(=O)c1ccccc1C3=O	> 500	
O=C(Cn1ccnc1[N+](=O)[O-])NCc1ccccc1 [BENZNIDAZOLE]		CC50 at 24 h [7]: > 1000 µM; IC50 (Trypanosoma cruzi [4]): 8.8 µM
